Assay results from different studies.
Each line is one published result; the experiments were not run side by side.

Compound | system | setting | endpoint | value
CCCCCCCc1[nH]c2ccccc2c(=O)c1O | PAMPA | 40 µM, 5 h, pH 7.4 | Papp | 1.2 to 4 ×10⁻⁶ cm/s
O=[N+]([O-])c1ccc2c(c1)S(=O)(=O)C=C2 | PAMPA-BBB | pH 7.4 | Papp | 3.98 ×10⁻⁶ cm/s
N#C[C@@]12C[C@@H]1[C@@H](n1cnc3c(N[C@@H](C4CCC4)C4CC4)nc(I)nc31)[C@H](O)[C@@H]2O | male Wistar rat, plasma | oral, 10 mg/kg | AUC(0-inf) | 349 ng·h/mL
O=C1CC[C@H](N2Cc3cc(N4CCN(CC5CCN(c6ccc([C@@H]7c8ccc(O)cc8CC[C@@H]7c7ccccc7)cc6)CC5)CC4)ccc3C2=O)C(=O)N1 | female Sprague-Dawley rat, plasma | intravenous, 5 mg/kg, fed | AUC(0-inf) | 11600 ng·h/mL
CC(C)C[C@@H]1NC(=O)CN(C)C(=O)[C@H](Cc2ccccc2)NCC2=CC=C(CNC1=O)O2 | PAMPA | 100 µM, 17 h, pH 6.4 | Papp | 1.3 ×10⁻⁶ cm/s
CC(C)Cc1ccc(C(C)C(=O)O)cc1 (stereo not drawn) | PAMPA-BBB | pH 7.4 | Papp | 11.6 ×10⁻⁶ cm/s
Cc1c(C(=O)O)ccc2c3n(nc12)[C@@H]1[C@H](C3)N(CC2CC2)[C@@]2(C(=O)Nc3cc(Cl)ccc32)[C@H]1c1cccc(Cl)c1F | female minipig, plasma | oral, 2 mg/kg | Cmax | 900 nM
CC(C)C[C@@H]1NC(=O)[C@H](C)NC(=O)[C@H](Cc2ccccc2)NCC2=CC=C(CN(C)C1=O)O2 | PAMPA | 100 µM, 17 h, pH 6.4 | Papp | 1.9 ×10⁻⁶ cm/s
CC(C)NCC(O)COc1cccc2ccccc12 (stereo not drawn) | PAMPA | 40 µM, 5 h, pH 7.4 | Papp | 14.3 ×10⁻⁶ cm/s
